# Source: ChEMBL document CHEMBL2046289, “Novel 2-(2-(benzylthio)-1H-benzo[d]imidazol-1-yl)acetic acids: discovery and hit-to-lead evolution of a selective CRTh2 receptor antagonist chemotype” (Bioorg Med Chem Lett, 2012)
# Columns and labels:
# [1] = biological target: T1, Prostaglandin D2 receptor 2 (Homo sapiens, UniProt Q9Y5Y4); test: Displacement of [3H]-PGD2 from human CRTh2 receptor expressed in HEK293 cells; type: cell-based
# T1 sequence (Q9Y5Y4 whole entry): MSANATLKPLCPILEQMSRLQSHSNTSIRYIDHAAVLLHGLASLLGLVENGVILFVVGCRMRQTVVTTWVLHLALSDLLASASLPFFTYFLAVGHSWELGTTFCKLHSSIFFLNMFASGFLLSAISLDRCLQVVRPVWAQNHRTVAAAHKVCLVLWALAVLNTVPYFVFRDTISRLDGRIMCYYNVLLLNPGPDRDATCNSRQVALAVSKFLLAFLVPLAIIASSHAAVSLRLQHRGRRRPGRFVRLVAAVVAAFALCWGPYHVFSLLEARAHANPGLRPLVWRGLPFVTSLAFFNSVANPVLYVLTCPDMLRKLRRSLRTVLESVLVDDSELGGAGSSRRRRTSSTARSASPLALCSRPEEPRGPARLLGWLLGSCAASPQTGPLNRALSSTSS
# [2] = biological target: T1, Prostaglandin D2 receptor 2; test: Antagonist activity at human CRTh2 receptor expressed in HEK293 cells assessed as inhibition of PGD2-induced calcium flux by FLIPR assay; type: functional, cell-based
# [3] = Solubility of the compound in 0.1 M HCl; type: physicochemical; settings: buffer
# Cytochrome P450 3A4 [4] = biological target: T2, Cytochrome P450 3A4 (Homo sapiens, UniProt P08684); test: Inhibition of CYP3A4 using midazolam as substrate; type: ADME
# [5] = biological target: T1, Prostaglandin D2 receptor 2; test: Displacement of [3H]-PGD2 from human CRTh2 receptor expressed in HEK293 cells in presence of 0.5% human serum albumin; type: cell-based
# [6] = Intrinsic clearance in human liver microsomes assessed per mg protein; type: ADME, Microsome; settings: read-out: CLH
# [7] = Stability of the compound in simulated intestinal fluid assessed as compound remaining after 4 hrs; type: physicochemical; settings: read-out: Stability
# Outline: (§1)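 Compound incubated in simulated gastric fluid for 1 h or simulated intestinal fluid for 4 h; unchanged parent recovered quantified by LC-MS, expressed as % parent remaining.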
# Cytochrome P450 2C9 = Cytochrome P450 2C9 (Homo sapiens, UniProt P11712); test: Inhibition of CYP2C9; type: ADME
# [8] = Metabolic stability of the compound in human plasma assessed as compound remaining after 4 hrs; type: ADME, cell-free; settings: read-out: Stability
# [9] = Stability of the compound in simulated gastric fluid assessed as compound remaining after 1 hr; type: physicochemical; settings: read-out: Stability; outline: as §1
# [10] = Solubility of the compound in Tris buffer at pH 9; type: physicochemical
# Cytochrome P450 3A4 [11] = biological target: T2, Cytochrome P450 3A4; test: Inhibition of CYP3A4 using testosterone as substrate; type: ADME
# [12] = Solubility of the compound in phosphate buffer at pH 7; type: physicochemical
# Cytochrome P450 2D6 = Cytochrome P450 2D6 (Homo sapiens, UniProt P10635); test: Inhibition of CYP2D6; type: ADME
# [13] = biological target: T3, Prostaglandin D2 receptor (Homo sapiens, UniProt Q13258); test: Displacement of [3H]-PGD2 from human DP1 receptor expressed in CHO cells; type: cell-based
# T3 sequence (Q13258 whole entry): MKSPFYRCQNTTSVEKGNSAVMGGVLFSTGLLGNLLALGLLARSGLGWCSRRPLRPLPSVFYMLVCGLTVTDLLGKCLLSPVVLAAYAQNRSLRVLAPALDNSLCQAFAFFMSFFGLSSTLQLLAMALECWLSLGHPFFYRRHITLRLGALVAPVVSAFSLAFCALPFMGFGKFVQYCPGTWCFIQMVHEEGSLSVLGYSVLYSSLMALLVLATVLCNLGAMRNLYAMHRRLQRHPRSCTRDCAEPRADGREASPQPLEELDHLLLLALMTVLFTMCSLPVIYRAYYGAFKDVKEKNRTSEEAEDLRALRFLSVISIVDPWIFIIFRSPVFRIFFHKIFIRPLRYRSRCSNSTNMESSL
# [14] = Lipophilicity, log D of the compound at pH 7.4; type: physicochemical; settings: buffer
# [15] = Intrinsic clearance in rat hepatocytes assessed per 10^6 cells; type: ADME, cell-based, Hepatocyte; settings: read-out: CLH
# [16] = Intrinsic clearance in rat liver microsomes assessed per mg protein; type: ADME, Microsome; settings: read-out: CLH
# [17] = Volume of distribution at steady state in Wistar rat at 1 mg/kg, iv and 10 mg/kg, po; type: ADME, organism-based; settings: in vivo, read-out: Vdss
# Outline: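 Male Wistar rats, 3 animals per experiment; intravenous dose 1 mg/kg and oral dose 10 mg/kg, each given as a solution.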
# T2 sequence (P08684 whole entry): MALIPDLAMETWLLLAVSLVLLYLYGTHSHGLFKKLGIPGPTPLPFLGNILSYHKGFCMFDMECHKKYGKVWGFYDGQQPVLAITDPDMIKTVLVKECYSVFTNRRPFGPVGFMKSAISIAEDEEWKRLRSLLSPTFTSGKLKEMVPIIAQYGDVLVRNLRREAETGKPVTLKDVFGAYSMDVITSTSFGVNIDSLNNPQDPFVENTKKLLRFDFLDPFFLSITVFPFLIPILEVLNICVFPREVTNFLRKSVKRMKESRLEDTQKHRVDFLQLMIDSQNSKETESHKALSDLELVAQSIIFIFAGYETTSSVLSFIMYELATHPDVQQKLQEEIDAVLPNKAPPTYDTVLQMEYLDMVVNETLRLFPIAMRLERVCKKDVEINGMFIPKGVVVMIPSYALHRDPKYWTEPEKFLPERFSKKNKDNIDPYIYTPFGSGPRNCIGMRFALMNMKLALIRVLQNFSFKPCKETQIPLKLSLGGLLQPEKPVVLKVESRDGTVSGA
# Cytochrome P450 2C9, sequence (P11712 whole entry): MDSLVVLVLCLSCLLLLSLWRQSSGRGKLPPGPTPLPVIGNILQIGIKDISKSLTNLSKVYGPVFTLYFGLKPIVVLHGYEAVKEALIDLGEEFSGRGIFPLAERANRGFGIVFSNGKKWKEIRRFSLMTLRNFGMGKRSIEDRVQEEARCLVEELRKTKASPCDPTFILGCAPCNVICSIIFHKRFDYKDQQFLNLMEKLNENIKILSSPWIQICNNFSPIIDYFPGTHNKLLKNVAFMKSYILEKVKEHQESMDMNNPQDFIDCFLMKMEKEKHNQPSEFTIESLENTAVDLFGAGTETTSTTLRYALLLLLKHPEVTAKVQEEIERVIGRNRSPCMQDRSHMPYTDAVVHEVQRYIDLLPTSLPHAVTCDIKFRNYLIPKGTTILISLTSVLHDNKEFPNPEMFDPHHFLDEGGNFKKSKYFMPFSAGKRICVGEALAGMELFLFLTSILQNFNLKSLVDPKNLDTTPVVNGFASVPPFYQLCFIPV
# Cytochrome P450 2D6, sequence (P10635 whole entry): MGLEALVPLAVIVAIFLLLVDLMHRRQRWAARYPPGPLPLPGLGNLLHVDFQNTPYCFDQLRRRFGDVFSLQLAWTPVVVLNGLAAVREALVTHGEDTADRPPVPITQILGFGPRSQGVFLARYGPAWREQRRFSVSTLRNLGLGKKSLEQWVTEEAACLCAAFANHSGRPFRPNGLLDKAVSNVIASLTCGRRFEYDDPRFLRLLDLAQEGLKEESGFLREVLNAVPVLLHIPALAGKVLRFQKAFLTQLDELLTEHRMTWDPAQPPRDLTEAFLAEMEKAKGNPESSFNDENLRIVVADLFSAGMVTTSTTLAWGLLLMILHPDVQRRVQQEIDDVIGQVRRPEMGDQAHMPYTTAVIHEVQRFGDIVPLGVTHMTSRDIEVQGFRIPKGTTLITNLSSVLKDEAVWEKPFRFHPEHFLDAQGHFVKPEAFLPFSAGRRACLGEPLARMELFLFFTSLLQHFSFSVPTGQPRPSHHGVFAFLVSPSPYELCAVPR
IC50 [1] [nM],Structure (SMILES),further results
1500,O=C(O)Cn1c(SCCOc2ccc(Cl)cc2)nc2ccccc21,IC50 [2]: 6600 nM
388,O=C(O)Cn1c(SCc2ccccc2)nc2ccccc21,–
450,COC(=O)c1cccc(CSc2nc3ccccc3n2CC(=O)O)c1,–
160,O=C(O)Cn1c(SCc2ccc(Cl)cc2)nc2ccccc21,–
186,O=C(O)Cn1c(SCc2cccc(Cl)c2)nc2ccccc21,–
370,O=C(O)Cn1c(SCc2ccccc2Cl)nc2ccccc21,–
210,COc1ccc(CSc2nc3ccccc3n2CC(=O)O)cc1,–
72,COc1cccc(CSc2nc3ccccc3n2CC(=O)O)c1,–
1100,COc1ccccc1CSc1nc2ccccc2n1CC(=O)O,–
220,Cc1ccc(CSc2nc3ccccc3n2CC(=O)O)cc1,–
105,Cc1cccc(CSc2nc3ccccc3n2CC(=O)O)c1,–
810,Cc1ccccc1CSc1nc2ccccc2n1CC(=O)O,–
220,O=C(O)Cn1c(SCc2ccc(Br)cc2)nc2ccccc21,–
370,O=C(O)Cn1c(SCc2cccc(Br)c2)nc2ccccc21,–
580,O=C(O)Cn1c(SCc2ccccc2Br)nc2ccccc21,–
10600,COC(=O)c1ccc(CSc2nc3ccccc3n2CC(=O)O)cc1,–
380,O=C(O)Cn1c(SCc2ccc(Cl)c(Cl)c2)nc2ccccc21,–
470,O=C(O)Cn1c(SCc2cc(Cl)ccc2Cl)nc2ccccc21,–
1200,COc1ccc(C)cc1CSc1nc2ccccc2n1CC(=O)O,–
740,COc1ccc(Cl)cc1CSc1nc2ccccc2n1CC(=O)O,–
1600,COc1ccc(OC)c(CSc2nc3ccccc3n2CC(=O)O)c1,–
980,COC(=O)c1cc(CSc2nc3ccccc3n2CC(=O)O)ccc1Br,–
330,COC(=O)c1cc(Br)cc(CSc2nc3ccccc3n2CC(=O)O)c1,–
45,COC(=O)c1ccc(Br)c(CSc2nc3ccccc3n2CC(=O)O)c1,–
230,CC(=O)c1cccc(CSc2nc3ccccc3n2CC(=O)O)c1,–
881,O=C(O)Cn1c(SCCc2ccccc2)nc2ccccc21,–
2200,COc1ccc(C(C)O)cc1CSc1nc2ccccc2n1CC(=O)O (racemic),–

# The next lines start with the compound.
Structure (SMILES),IC50 [1] [nM],further results
O=C(O)Cn1c(SCCOc2ccccc2)nc2ccccc21,590,–
O=C(O)Cn1c(SCCOc2ccc3ccccc3c2)nc2ccccc21,2500,–
O=C(O)Cn1c(SCCOc2cccc3ccccc23)nc2ccccc21,2000,–
O=C(O)Cn1c(SCCCOc2ccccc2)nc2ccccc21,786,–
O=C(O)Cn1c(SCCCCOc2ccccc2)nc2ccccc21,1400,–
O=C(O)Cn1c(SCCCc2ccccc2)nc2ccccc21,475,–
O=C(O)Cn1c(SCCCNc2ccccc2)nc2ccccc21,2690,–
O=C(O)Cn1c(SCCNc2ccccc2)nc2ccccc21,7690,–
CCCCCCSc1nc2ccccc2n1CC(=O)O,1360,–
CCCCCSc1nc2ccccc2n1CC(=O)O,1240,–
CCCCSc1nc2ccccc2n1CC(=O)O,2370,–
CCOC(=O)CCSc1nc2ccccc2n1CC(=O)O,11400,–
CCOC(=O)CCCSc1nc2ccccc2n1CC(=O)O,4410,–
CCOC(=O)CCCCSc1nc2ccccc2n1CC(=O)O,2360,–
CCOC(=O)CCCCCSc1nc2ccccc2n1CC(=O)O,1010,–
CCNC(=O)CCCCSc1nc2ccccc2n1CC(=O)O,> 10000,–
COC(=O)c1ccccc1CSc1nc2ccccc2n1CC(=O)O,520,–
COC(=O)c1ccc(OC)c(CSc2nc3ccccc3n2CC(=O)O)c1,29,–
COC(=O)c1cccc(CSc2nc3ccccc3n2CC(=O)O)c1Br,2900,–
COc1ccc(C(=O)OC(C)C)cc1CSc1nc2ccccc2n1CC(=O)O,150,–

Structure (SMILES),IC50 [1] [nM],further results
COc1ccc(C(C)=O)cc1CSc1nc2c(F)cccc2n1CC(=O)O,5,IC50 [2]: 10 nM
COc1ccc(C(C)=O)cc1CSc1nc2ccc(F)cc2n1CC(=O)O,45,IC50 [2]: 89 nM
COc1ccc(C(C)=O)cc1CSc1nc2cc([N+](=O)[O-])ccc2n1CC(=O)O,2,IC50 [2]: 3 nM
COc1ccc(C(C)=O)cc1CSc1nc2cc(C(F)(F)F)ccc2n1CC(=O)O,3,IC50 [2]: 5 nM
COc1ccc(C(C)=O)cc1CSc1nc2cc(S(C)(=O)=O)ccc2n1CC(=O)O,41,IC50 [2]: 50 nM
COc1ccc(C(C)=O)cc1CSc1nc2cc(C(C)=O)ccc2n1CC(=O)O,33,IC50 [2]: 63 nM
COc1ccc(C(C)=O)cc1CSc1nc2cc(C=O)ccc2n1CC(=O)O,4,IC50 [2]: 9 nM
CCOc1ccc(C(C)=O)cc1CSc1nc2cc(F)ccc2n1CC(=O)O,4,IC50 [2]: 5 nM
CCCOc1ccc(C(C)=O)cc1CSc1nc2cc(F)ccc2n1CC(=O)O,5,IC50 [2]: 9 nM
CCCCOc1ccc(C(C)=O)cc1CSc1nc2cc(F)ccc2n1CC(=O)O,9,IC50 [2]: 12 nM
COc1ccc(C(=O)c2ccccc2)cc1CSc1nc2cc(F)ccc2n1CC(=O)O,1.7,IC50 [2]: 4 nM
CCNC(=O)c1ccc(OC)c(CSc2nc3cc(F)ccc3n2CC(=O)O)c1,16,IC50 [2]: 15 nM
CCCCNC(=O)c1ccc(OC)c(CSc2nc3cc(F)ccc3n2CC(=O)O)c1,16,solubility [3]: 670 µg/mL; IC50 (Cytochrome P450 3A4 [4]): 4000 nM; IC50 [5]: 81 nM; microsomal CLint [6]: 7 µL/min/mg; remaining at 4 h [7]: 78%; IC50 (Cytochrome P450 2C9): 6000 nM; remaining at 4 h [8]: 100%; remaining at 1 h [9]: 94%; solubility [10]: > 750 µg/mL; IC50 (Cytochrome P450 3A4 [11]): 7000 nM; solubility [12]: 719 µg/mL; IC50 (Cytochrome P450 2D6): > 50000 nM; IC50 [13]: > 10000 nM; logD [14]: 0.1; hepatocyte CLint [15]: 6 µL/min/1e6 cells; IC50 [2]: 15 nM; microsomal CLint [16]: 60 µL/min/mg
COc1ccc(C(=O)NCc2ccccc2)cc1CSc1nc2cc(F)ccc2n1CC(=O)O,59,IC50 [2]: 94 nM
CCN(CC)C(=O)c1ccc(OC)c(CSc2nc3cc(F)ccc3n2CC(=O)O)c1,72,IC50 [2]: 130 nM
CCN(Cc1ccccc1)C(=O)c1ccc(OC)c(CSc2nc3cc(F)ccc3n2CC(=O)O)c1,495,IC50 [2]: 725 nM
COc1ccc(C(=O)N2CCOCC2)cc1CSc1nc2cc(F)ccc2n1CC(=O)O,107,IC50 [2]: 91 nM
COc1ccc(C(=O)N2CCc3ccccc32)cc1CSc1nc2cc(F)ccc2n1CC(=O)O,3,solubility [3]: 158 µg/mL; IC50 (Cytochrome P450 3A4 [4]): 5000 nM; IC50 [5]: 8 nM; microsomal CLint [6]: 2 µL/min/mg; remaining at 4 h [7]: 100%; IC50 (Cytochrome P450 2C9): 28000 nM; remaining at 4 h [8]: 93%; remaining at 1 h [9]: 100%; solubility [10]: 789 µg/mL; IC50 (Cytochrome P450 3A4 [11]): 13000 nM; solubility [12]: 812 µg/mL; IC50 (Cytochrome P450 2D6): > 50000 nM; IC50 [13]: > 10000 nM; logD [14]: 0.3; hepatocyte CLint [15]: 12 µL/min/1e6 cells; microsomal CLint [16]: 91 µL/min/mg
CC(=O)Oc1ccccc1C(=O)O [ASPIRIN],–,Vd [17]: 1 L/kg
CC(=O)CC(c1ccccc1)c1c(O)c2ccccc2oc1=O (configuration not stated) [WARFARIN],–,Vd [17]: 1 L/kg
